Assay outcomes from PubChem.
Only some compounds are listed: those with a hit (about 5.8% of all), similar ones and a draw of the others.
KCC2 mod – KCC2 cotransporter modulators, thallium flux, primary screen, cell-based, HEK293 KCC2, FluoZin-2 fluorescence, MLSMR; Solute carrier family 12 member 5 (Homo sapiens), Q9H2X9; KCC2 cells, thallium flux FluoZin-2 fluorescence; B-score of Tl+ flux slope (higher = more flux/activation; lower = inhibition) at 10 µM; 190,000 tested, 2.2% active; AID 1456, 2008;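 active means thallium flux slope and its plate-corrected score both differing from the plate sample mean at a set confidence after two filtering rounds, in either direction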;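 further: slope of fluorescence scaled to starting intensity during 10 to 20 s after thallium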
14-3-3 Bad PPI – inhibitors of 14-3-3 zeta/Bad binding, primary screen, biochemical, TR-FRET, bovine 14-3-3 zeta; 14-3-3 protein zeta/delta (Bos taurus), P63103; TR-FRET 14-3-3zeta/Dy647-pBad peptide displacement, 1 h; inhibition, % at 21.7 µM; 220,000 tested, 0.71% active; AID 781, 2007;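 active means inhibition above about 70%, limit read from the data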;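 further: 0% = full 14-3-3 plus peptide FRET controls and 100% = background without 14-3-3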
Target sequence (P63103 whole entry, looked up): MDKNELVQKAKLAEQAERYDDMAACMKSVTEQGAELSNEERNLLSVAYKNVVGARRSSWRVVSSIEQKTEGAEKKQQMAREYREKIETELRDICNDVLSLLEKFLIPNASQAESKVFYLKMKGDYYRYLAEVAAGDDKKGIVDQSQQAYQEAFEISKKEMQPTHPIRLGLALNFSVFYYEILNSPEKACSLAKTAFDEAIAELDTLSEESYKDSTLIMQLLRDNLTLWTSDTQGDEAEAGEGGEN
ROMK primary – ROMK potassium channel modulators, primary screen, cell-based, thallium flux, MLSMR library; ATP-sensitive inward rectifier potassium channel 1 (Homo sapiens), P48048; Tet-inducible ROMK, thallium flux fluorescence; actives lie on both sides; B-score at 10 µM; 130,000 tested, 2% active;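 active means signal ratio slope over the read window, or its plate-corrected B-score, at least 3 SD from the plate mean, either direction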;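 further: B-score of the F/F0 ratio slope over 7 to 12 s after thallium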
WT yeast gro inh – growth inhibition of WT strain, primary screen, mitochondrial fusion inhibitor project, WT and mutant strains, chemical genetic; inhibition, % at 10 µM; 190,000 tested, 2.1% active; AID 1362, 2008; mitochondrial fusion phenotypic screen; in the data active means inhibition above about 58%; tested in S. cerevisiae
p47phox inh – p47phox/p22phox peptide binding inhibitors, primary screen, biochemical, uHTS, NADPH oxidase regulatory subunit; Neutrophil cytosol factor 1 (Homo sapiens), P14598; fluorescence polarization, 2 h; inhibition, % at 24.7 µM; 220,000 tested, 0.53% active; AID 1274, 2008;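 active means inhibition above about 30%, limit read from the data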;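 further: 0% = p47phox with labelled peptide and 100% = labelled peptide alone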
Target sequence (P14598 whole entry, looked up): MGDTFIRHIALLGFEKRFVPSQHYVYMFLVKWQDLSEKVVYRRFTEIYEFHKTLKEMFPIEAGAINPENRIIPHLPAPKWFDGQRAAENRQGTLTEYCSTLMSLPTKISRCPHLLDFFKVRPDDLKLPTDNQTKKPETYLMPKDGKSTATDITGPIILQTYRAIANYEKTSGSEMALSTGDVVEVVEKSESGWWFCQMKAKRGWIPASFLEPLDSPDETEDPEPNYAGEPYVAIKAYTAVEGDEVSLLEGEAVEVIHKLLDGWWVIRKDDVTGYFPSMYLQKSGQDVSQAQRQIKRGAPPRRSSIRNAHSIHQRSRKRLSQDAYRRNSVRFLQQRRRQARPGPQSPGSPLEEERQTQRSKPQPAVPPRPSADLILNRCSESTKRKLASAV
RBBP9 inhibitor – human RBBP9 inhibitors, primary screen, biochemical, fluorescence polarization, FP-Rh probe, HTS; recombinant RBBP9; inhibition, % at 7.94 µM; 220,000 tested, 0.2% active; AID 1515, 2009;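 active means inhibition above the campaign mean of all tested compounds plus 3 SD, cut at about 14% in these data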;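 further: plate controls were DMSO wells with RBBP9 for no effect and wells lacking RBBP9 protein for full effect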
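Test system: recombinant human RBBP9; Timing: 30 min then 45 min, 25 °C; Detection: fluorescence polarization; Control set: RBBP9 with DMSO as uninhibited control, no-protein wells as full inhibition; Compound dosing: one concentration, 7.94 µM nominal, 0.794% DMSO; Probe or stimulus: FP-Rh activity-based probe, 375 nM before mixing.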
KCC2 sec1 – KCC2 modulators in sodium-free buffer, confirmation, cell-based, HEK293 KCC2, thallium flux, secondary assay | 3,700 tested, 15% active | shares compounds with KCC2 mod | normalised thallium flux (F/F0 slope) at 10 µM | AID 1713, 2009 | FluoZin2 fluorescence; stronger effect = higher value;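 active means thallium flux slope above the same plate's solvent-only control mean plus 3 SD; inconclusive means the two replicate wells disagree; inactive means no significant difference from solvent-only control wells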
KCC2 bumet counter – thallium flux persisting under bumetanide in KCC2 cells, confirmation, counter-screen for KCC2 modulator project, cell-based, HEK293 KCC2, FluoZin2, secondary assay 3 | shares compounds with KCC2 mod | HEK293-KCC2 + bumetanide/ouabain; stronger effect = higher value | normalized thallium flux at 10 µM | 3,700 tested, 49% active;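 active means thallium entry rate above the same plate's blocked-transporter control wells by more than 3 SD; inconclusive means the two repeat wells disagree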;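 further: raw slope of fluorescence over initial fluorescence between 10 and 20 s after thallium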
KCC2 secondary2 – KCC2 modulators without ouabain present, confirmation, cell-based, HEK293 KCC2, thallium flux, FluoZin2, secondary assay 2 | shares compounds with KCC2 mod | thallium flux FluoZin2 fluorescence; actives lie on both sides; F/F0 rise rate, 10–20 s post-thallium | normalized thallium flux at 10 µM | 3,700 tested, 23% active;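 active means thallium flux slope more than 3 SD above or below the plate's solvent-only control mean, mostly below; inconclusive means the two repeat wells disagreed; inactive means no significant shift from solvent-only controls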;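 further: raw slope with 0.1% DMSO as baseline and bumetanide as block control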
HEK293 Tl flux – thallium flux modulation in parental HEK cells, confirmation, counter-screen for KCC2 modulator project, cell-based, counterscreen 1; shares compounds with KCC2 mod; HEK293 parental cells, thallium flux FluoZin2, ouabain; baseline-ratio fluorescence slope, 10–20 s after thallium; thallium flux rate (normalised fluorescence) at 10 µM; 3,700 tested, 46% active; AID 1716, 2009;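 active means thallium flux rate significantly above the same plate's solvent-only control wells, beyond their mean plus 3 SD; inconclusive means the two replicate wells gave conflicting results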
KCC2 ouabain – KCC2 inhibitors and activators, ouabain retest, confirmation, HEK-KCC2 cells; HEK293-KCC2, thallium flux FluoZin2 fluorescence; bidirectional: low = inhibitor, high = activator; 3,700 tested, 48% active; shares compounds with KCC2 mod; raw Tl+ flux slope (below DMSO = inhibition, above = activation) at 10 µM;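 active means thallium flux slope beyond 3 SD from same-plate DMSO control mean in most replicates, usually higher, sometimes lower; inconclusive means repeat tests gave conflicting results; inactive means no significant difference from controls in most replicates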;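 further: slope of initial-normalized fluorescence between seconds 10 and 20 after thallium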
HEK293 Tl flux2 – native HEK Tl+ uptake effects, second counter-screen – HEK cells, counterscreen 2, counter-screen for KCC2 modulator project, confirmation. shares compounds with KCC2 mod. HEK293 parental, thallium flux FluoZin-2 fluorescence slope. thallium flux slope at 10 µM. 3,700 tested, 33% active. AID 1718, 2009;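 active means thallium flux slope above the same plate's solvent-control mean plus 3 SD in both duplicate wells; inconclusive means duplicate wells that disagreed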;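 further: run without ouabain in cells lacking the KCC2 cotransporter; slope of fluorescence scaled to its starting value between 10 and 20 s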
Active calls of the source: *.

Results for CC12CC(NC(=O)N1c1cccc(C(=O)NCc3ccccc3)c1)c1ccccc1O2 (stereo not drawn) ?
14-3-3 Bad PPI: -3; WT yeast gro inh: -13; p47phox inh: -4; RBBP9 inhibitor: -3; KCC2 sec1: 0.0072; KCC2 bumet counter: inconclusive; KCC2 secondary2: 0.03; HEK293 Tl flux: 0.0074; KCC2 ouabain: 0.019; HEK293 Tl flux2: 0.011

How did COc1cc2c3c(c1)C(C)=CC(C)(C)N3C(=O)C2=O do in these assays?
KCC2 mod: -0.031; 14-3-3 Bad PPI: -9; ROMK primary: 2.2; WT yeast gro inh: -3; p47phox inh: -4; RBBP9 inhibitor: -3

What do the screens show for `CN(C)c1ccc(/C=C/c2ccncc2)cc1`?
14-3-3 Bad PPI: -12; WT yeast gro inh: 11; p47phox inh: -43; RBBP9 inhibitor: -6; KCC2 sec1: 0.0032*; KCC2 bumet counter: -0.004*; KCC2 secondary2: 0.021*; HEK293 Tl flux: 0.0031*; KCC2 ouabain: 0.0058*; HEK293 Tl flux2: inconclusive

What do the screens show for `COc1cc(/C=N/NC(=S)Nc2cccc(S(=O)(=O)N(C)C)c2)ccc1O`?
KCC2 mod: -3.4*; 14-3-3 Bad PPI: 8; ROMK primary: 0.0065; WT yeast gro inh: 2; p47phox inh: -27; RBBP9 inhibitor: -4; KCC2 sec1: 0.0061; KCC2 bumet counter: 0.0071; KCC2 secondary2: 0.029; HEK293 Tl flux: 0.0066; KCC2 ouabain: 0.016*; HEK293 Tl flux2: 0.0095

Results for COCCNC(=S)N(CCc1c(C)[nH]c2ccc(F)cc12)Cc1cccs1 ?
KCC2 mod: -0.27; 14-3-3 Bad PPI: -12; ROMK primary: -0.039; WT yeast gro inh: 34; p47phox inh: -3; RBBP9 inhibitor: -4

What do the screens show for `Cc1ccc(CNC(=O)C2CCN(S(=O)(=O)c3cnc[nH]3)CC2)cc1`?
14-3-3 Bad PPI: -1; ROMK primary: 0.54; WT yeast gro inh: 3; p47phox inh: -4; RBBP9 inhibitor: 1

What do the screens show for `CC(C)c1ccc(NC(=O)c2csnn2)cc1`?
KCC2 mod: 6.7*; 14-3-3 Bad PPI: -5; ROMK primary: -0.83; WT yeast gro inh: 2; p47phox inh: -13; RBBP9 inhibitor: -4; KCC2 sec1: 0.016; KCC2 bumet counter: 0.0042; KCC2 secondary2: 0.029; HEK293 Tl flux: 0.007; KCC2 ouabain: 0.015; HEK293 Tl flux2: 0.0098

Results for CSc1cccc(NC(=O)C2CCN(S(=O)(=O)c3ccc(F)cc3)CC2)c1 ?
14-3-3 Bad PPI: -10; WT yeast gro inh: 19; p47phox inh: -18; RBBP9 inhibitor: -2; KCC2 sec1: 0.0077; KCC2 bumet counter: 0.0053; KCC2 secondary2: 0.034; HEK293 Tl flux: 0.0044; KCC2 ouabain: inconclusive; HEK293 Tl flux2: 0.01

How did N#CCc1nc2ccccc2c(=O)[nH]1 do in these assays?
KCC2 mod: 0.42; 14-3-3 Bad PPI: -1; p47phox inh: 2; RBBP9 inhibitor: -9

What do the screens show for `COc1cc(NC(=O)CSc2ncnc3c2cnn3Cc2ccccc2)cc(OC)c1`?
KCC2 mod: 0.13; 14-3-3 Bad PPI: 25; ROMK primary: 0.1; WT yeast gro inh: 10; p47phox inh: -10; RBBP9 inhibitor: 6

What do the screens show for `CN1C(=O)/C(=C/c2cc(C(C)(C)C)c(O)c(C(C)(C)C)c2)NC1=S`?
KCC2 mod: 12*; 14-3-3 Bad PPI: -14; WT yeast gro inh: 34; p47phox inh: -24; RBBP9 inhibitor: -5; KCC2 sec1: 0.01; KCC2 bumet counter: 0.018*; KCC2 secondary2: 0.034; HEK293 Tl flux: 0.013*; KCC2 ouabain: 0.025; HEK293 Tl flux2: 0.012*

Results for CCc1cc2cc(C)cc(C)c2[nH]c1=S ?
KCC2 mod: 124*; 14-3-3 Bad PPI: 15; ROMK primary: 0.023; WT yeast gro inh: 7; p47phox inh: -3; RBBP9 inhibitor: -1; KCC2 sec1: 0.0068; KCC2 bumet counter: 0.024*; KCC2 secondary2: 0.11*; HEK293 Tl flux: 0.11*; KCC2 ouabain: 0.086*; HEK293 Tl flux2: 0.11*

How did O=C(Nc1nnc(SCc2ccc(F)cc2)s1)C1Cc2ccccc2CN1C(=O)c1ccco1 (stereo not drawn) do in these assays?
KCC2 mod: -3.3*; 14-3-3 Bad PPI: -9; WT yeast gro inh: 28; p47phox inh: -63; RBBP9 inhibitor: -10; KCC2 sec1: 0.0071; KCC2 bumet counter: 0.0053; KCC2 secondary2: 0.025*; HEK293 Tl flux: 0.0081; KCC2 ouabain: 0.017*; HEK293 Tl flux2: 0.01

What do the screens show for `CCCn1c(=O)c2ccccc2n2c(SCCOc3ccccc3)nnc12`?
KCC2 mod: -4.9*; 14-3-3 Bad PPI: -5; WT yeast gro inh: 22; p47phox inh: 2; RBBP9 inhibitor: 9; KCC2 sec1: 0.0058; KCC2 bumet counter: 0.0028*; KCC2 secondary2: inconclusive; HEK293 Tl flux: 0.0047*; KCC2 ouabain: inconclusive; HEK293 Tl flux2: 0.0077*
